Active and inactive are the calls of the source. No cut-off for these calls is given here.
Legend:
[1] = test system: Lung; test: Antiinflammatory activity in C57bl/6 mouse precision-cut lung slices assessed as effect on LPS/IFNgamma-induced HDAC1 gene expression at 1 to 10 uM preincubated for 20 hrs followed by LPS/IFNgamma stimulation and measured after 4 hrs by RT-qPCR analysis; format: functional, tissue-based; conditions: dose 1-10 µM, time 24.0 hrs
[2] = test system: Lung; test: Antiinflammatory activity in C57bl/6 mouse precision-cut lung slices assessed as upregulation of LPS/IFNgamma-induced IkappaBalpha gene expression at 1 to 10 uM preincubated for 20 hrs followed by LPS/IFNgamma stimulation and measured after 4 hrs by RT-qPCR analysis; format: functional, tissue-based; conditions: dose 1-10 µM, time 24.0 hrs
[3] = target: T1, Histone deacetylase 3 (Mus musculus) (UniProt O88895); test: Inhibition of HDAC3 in mouse RAW-Blue cells assessed as effect on NF-kappaB p65 transcriptional activity measured after 16 hrs by SEAP reporter gene assay; format: cell-based
T1 sequence (whole entry): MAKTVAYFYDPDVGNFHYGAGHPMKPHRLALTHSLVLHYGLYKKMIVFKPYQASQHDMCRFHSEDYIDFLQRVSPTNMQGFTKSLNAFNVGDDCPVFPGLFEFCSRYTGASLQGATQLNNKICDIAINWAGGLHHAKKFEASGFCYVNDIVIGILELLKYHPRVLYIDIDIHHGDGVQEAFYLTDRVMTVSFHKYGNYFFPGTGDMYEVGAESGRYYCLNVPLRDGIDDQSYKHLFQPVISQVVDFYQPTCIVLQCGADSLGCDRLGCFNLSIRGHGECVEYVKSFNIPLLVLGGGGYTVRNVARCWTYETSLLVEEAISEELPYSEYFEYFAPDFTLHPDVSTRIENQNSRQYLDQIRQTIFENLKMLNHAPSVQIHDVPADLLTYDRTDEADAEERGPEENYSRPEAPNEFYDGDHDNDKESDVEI
Summary of the method: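 RAW-Blue cells (RAW 264.7-derived, stably expressing an NF-κB/AP-1-inducible secreted embryonic alkaline phosphatase) exposed to inhibitor for 20 h total, with 10 ng/ml LPS plus 10 ng/ml IFNγ added for the final 4 h. Supernatant mixed with QUANTI-Blue medium, 37 °C 1–2 h in the dark, absorbance 630 nm; reported as % of control.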

[4] = test system: HASMC; test: Antiinflammatory activity in HASMC cells assessed as effect on LPS/IFNgamma-induced IL-1beta gene expression at 2 uM […] by RT-qPCR analysis; format: functional, cell-based; conditions: Homo sapiens
Summary of the method: (§1)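 HBE cells (passage 73–103) or immortalized hASM cells (2–3 donors, passage 27–35), serum-starved. Then 2 μM RGFP966 for 20 h, with LPS/IFNγ for the last 4 h. Total RNA isolated; RT-qPCR by 2−ΔΔCt, fold change versus LPS/IFNγ control. Mean ± SD of 3–5 independent experiments.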

[5] = test system: RAW264.7; test: Antiinflammatory activity in LPS/IFNgamma-stimulated mouse RAW264.7 cells assessed as effect on NF-kappaB p65 mRNA expression preincubated for 20 hrs followed by LPS/IFNgamma stimulation and measured after 4 hrs by RT-qPCR analysis; format: functional, cell-based; conditions: time 24.0 hrs
[6] = target: Histone deacetylase 2 (Mus musculus) (UniProt P70288); test: Effect on HDAC2 nuclear localization in LPS/IFNgamma-stimulated mouse RAW264.7 cells preincubated for 20 hrs followed by LPS/IFNgamma stimulation and measured after 1 hr by Hoechst staining based confocal laser scanning microscopy; format: cell-based
Chain of Histone deacetylase 2 (Mus musculus) (P70288 whole entry): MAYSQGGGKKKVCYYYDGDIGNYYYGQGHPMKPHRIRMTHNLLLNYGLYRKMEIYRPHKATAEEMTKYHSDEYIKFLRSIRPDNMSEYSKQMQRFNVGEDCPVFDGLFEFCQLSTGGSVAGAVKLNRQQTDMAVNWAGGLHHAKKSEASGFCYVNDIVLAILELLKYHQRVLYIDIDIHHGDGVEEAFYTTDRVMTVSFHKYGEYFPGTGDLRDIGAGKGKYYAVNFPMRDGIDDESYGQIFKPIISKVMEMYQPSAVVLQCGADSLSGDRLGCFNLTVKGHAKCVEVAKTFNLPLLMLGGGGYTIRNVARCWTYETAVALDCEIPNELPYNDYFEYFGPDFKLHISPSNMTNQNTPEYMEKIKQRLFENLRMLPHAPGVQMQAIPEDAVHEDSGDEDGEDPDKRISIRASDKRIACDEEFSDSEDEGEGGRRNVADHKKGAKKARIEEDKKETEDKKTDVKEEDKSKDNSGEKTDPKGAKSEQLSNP
Summary of the method: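 RAW 264.7 cells at 20,000 cells/cm2 received 1 μM RGFP966 for 20 h, then 1 h LPS/IFNγ. Fixed in 4% formaldehyde, permeabilized with 0.25% Triton X-100, blocked with 5% BSA. Primary antibodies 2 h at 4 °C, AlexaFluor secondaries 1 h, Hoechst nuclear stain. Confocal imaging at 630×; 4 independent experiments.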

[7] = test system: HBE; test: Antiinflammatory activity in HBE cells assessed as effect on LPS/IFNgamma-induced TNFalpha gene expression at 2 uM […] by RT-qPCR analysis; format: functional, cell-based; conditions: Homo sapiens; summary of the method: as §1
[8] = test system: Lung; test: Antiinflammatory activity in C57bl/6 mouse precision-cut lung slices assessed as effect on LPS/IFNgamma-induced HDAC2 expression at 1 to 10 uM preincubated for 20 hrs followed by LPS/IFNgamma stimulation and measured after 4 hrs by Western blot analysis; format: functional, tissue-based; conditions: dose 1-10 µM, time 24.0 hrs
[9] = target: T1, Histone deacetylase 3 (Mus musculus); test: Inhibition of HDAC3 in mouse RAW264.7 cells assessed as effect on LPS/IFNgamma-induced IkappaBalpha activation preincubated for 20 hrs followed by LPS/IFNgamma stimulation and measured after 1 hr by Western blot analysis; format: cell-based
[10] = test system: Lung; test: Antiinflammatory activity in C57bl/6 mouse precision-cut lung slices assessed as effect on LPS/IFNgamma-induced HDAC1 expression at 1 to 10 uM preincubated for 20 hrs followed by LPS/IFNgamma stimulation and measured after 4 hrs by Western blot analysis; format: functional, tissue-based; conditions: dose 1-10 µM, time 24.0 hrs
[11] = test system: Lung; test: Antiinflammatory activity in C57bl/6 mouse precision-cut lung slices assessed as upregulation of LPS/IFNgamma-induced IL-1beta gene expression at 1 to 10 uM preincubated for 20 hrs followed by LPS/IFNgamma stimulation and measured after 4 hrs by RT-qPCR analysis relative to control; format: functional; conditions: dose 1-10 µM; time 24 hrs
Summary of the method: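 PCLS, 250 μm thick, cut from agarose-filled lungs of male C57bl/6 mice (24–28 g, 8–10 weeks). Three slices per well at 37 °C, 5% CO2. Slices received RGFP966 at 1 and 10 μM final for 20 h, with 10 ng/ml LPS and 10 ng/ml IFNγ stimulation. RNA isolated; RT-qPCR fold change versus LPS/IFNγ control by 2−ΔΔCt. Mean ± SD, n = 3–5.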

[12] = test system: RAW264.7; test: Antiinflammatory activity in LPS/IFNgamma-stimulated mouse RAW264.7 cells assessed as effect on IkappaBalpha mRNA expression preincubated for 20 hrs followed by LPS/IFNgamma stimulation and measured after 4 hrs by RT-qPCR analysis; format: functional, cell-based; conditions: time 24.0 hrs
[13] = test system: HASMC; test: Antiinflammatory activity in HASMC cells assessed as effect on LPS/IFNgamma-induced IL-10 gene expression at 2 uM […] by RT-qPCR analysis; format: functional, cell-based; conditions: Homo sapiens; summary of the method: as §1
[14] = test system: RAW264.7; test: Cytotoxicity against mouse RAW264.7 cells assessed as reduction in cell viability at 1 uM measured after 20 hrs by MTS assay; format: toxicity, cell-based; conditions: raw264.7, 20 h
Summary of the method: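 MTS viability assay. RAW 264.7 cells seeded at 25,000 cells/cm2; HBE and hASM cells at 70% confluency and serum-starved for 24 h. Exposure for 20 h with LPS/IFNγ stimulation. MTS reagent added for 1 h at 37 °C in the dark, absorbance read at 490 nm. LPS/IFNγ-stimulated cells without inhibitor set at 100%.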

[15] = target: T1, Histone deacetylase 3 (Mus musculus); test: Inhibition of HDAC3 in mouse RAW264.7 cells assessed as effect on histone H4 acetylation measured after 20 hrs by Western blot analysis; format: cell-based
Summary of the method: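 Histones extracted from RAW 264.7 cells after 20 h inhibitor treatment, protein quantified by micro BCA (BSA standard), and H3 and H4 acetylation assessed by Western blot versus vehicle-treated cells.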

Nc1cc(F)ccc1NC(=O)/C=C/c1cnn(C/C=C/c2ccccc2)c1
Activity [1]: inactive | Activity [2]: Active | inhibition [3]: inactive | Activity [4]: inactive | Activity [5]: inactive | Activity [6]: inactive | Activity [7]: inactive | Activity [8]: inactive | inhibition [9]: inactive | Activity [10]: inactive | fold change (FC) [11]: >2 | Activity [12]: inactive | Activity [13]: inactive | Activity [14]: Non-Toxic | inhibition [15]: inactive

— ChEMBL document CHEMBL5653624 (Biochem Pharmacol, 2016)
